Values after ≈ are worked out from the molar mass of the structure shown.
Experiments:
Rattus norvegicus [1] = experiment: Inhibition of TNFalpha production in Sprague-Dawley rat at 10 mg/kg, po administered 1 hr prior to LPS challenge after 1.5 hrs; assay type: functional
Blood = experiment: Inhibition of LPS-stimulated TNFalpha production in human blood; assay type: functional
Monocyte = experiment: Inhibition of LPS-stimulated TNFalpha production in monocytes; assay type: functional, Homo sapiens
[2] = molecular target: Mitogen-activated protein kinase kinase kinase 8 (Homo sapiens, UniProt P41279); experiment: Inhibition of Tpl2 by ELISA
Rattus norvegicus [3] = experiment: AUC (0 to infinity) in Sprague-Dawley rat at 25 mg/kg, po; assay type: ADME, organism-based, Plasma; set-up: dose 25 mg/kg, route oral; settings: in vivo
Method in brief: (§1)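 Female Sprague-Dawley rats were dosed by the iv or oral route. Parameters are reported as means of individual-animal pharmacokinetic values.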

[4] = Volume of distribution at steady state in Sprague-Dawley rat at 5 mg/kg, iv; assay type: ADME, organism-based; set-up: dose 5 mg/kg, route intravenous; settings: in vivo, read-out: Vss; method in brief: as §1
[5] = molecular target: cAMP-dependent protein kinase (PKA) (Homo sapiens, UniProt P22694+P17612+P22612); experiment: Inhibition of PKA; assay type: protein assay
[6] = molecular target: Ribosomal protein S6 kinase beta-1 (Homo sapiens, UniProt P23443); experiment: Inhibition of S6K
[7] = Plasma clearance in Sprague-Dawley rat at 5 mg/kg, iv; assay type: ADME, organism-based; set-up: dose 5 mg/kg, route intravenous; method in brief: as §1
[8] = Half life in Sprague-Dawley rat at 5 mg/kg, iv; assay type: ADME, organism-based; set-up: dose 5 mg/kg, route intravenous; settings: in vivo; method in brief: as §1
[9] = Permeability at pH 7.4 by PAMPA method; assay type: ADME; settings: read-out: permeability
Method in brief: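 Passive permeability was measured by high-resolution PAMPA at pH 7.4.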

[10] = Bioavailability in Sprague-Dawley rat at 25 mg/kg, po; assay type: ADME, organism-based; settings: in vivo; method in brief: as §1
physchem = settings: buffer, pH 7.4
[11] = molecular target: Protein kinase C alpha type (Homo sapiens, UniProt P17252); experiment: Inhibition of PKCalpha
[12] = Half life in Sprague-Dawley rat at 25 mg/kg, po; assay type: ADME, organism-based; set-up: dose 25 mg/kg, route oral; settings: in vivo; method in brief: as §1
[13] = molecular target: Proto-oncogene tyrosine-protein kinase Src (Homo sapiens, UniProt P12931); experiment: Inhibition of Src
CaM kinase II = CaM kinase II (Homo sapiens, UniProt Q13557+Q13555+Q13554+Q9UQM7)
Cytochrome P450 3A4 = Cytochrome P450 3A4 (Homo sapiens, UniProt P08684)
[14] = molecular target: MAP kinase-activated protein kinase 2 (Homo sapiens, UniProt P49137); experiment: Inhibition of MK2
[15] = molecular target: Mitogen-activated protein kinase 14 (Homo sapiens, UniProt Q16539); experiment: Inhibition of p38alpha
[16] = molecular target: Tyrosine-protein kinase Lyn (Homo sapiens, UniProt P07948); experiment: Inhibition of LYN
[17] = Plasma concentration in LPS challenged Sprague-Dawley rat at 50 mg/kg, po after 1 hr; assay type: ADME, organism-based; set-up: dose 50 mg/kg, route oral
Rattus norvegicus [18] = experiment: Inhibition of TNFalpha production in Sprague-Dawley rat at 50 mg/kg, po administered 1 hr prior to LPS challenge after 1.5 hrs; assay type: functional
[19] = molecular target: Glycogen synthase kinase-3 beta (Homo sapiens, UniProt P49841); experiment: Inhibition of GSKbeta
[20] = molecular target: Mitogen-activated protein kinase 8 (Homo sapiens, UniProt P45983); experiment: Inhibition of Jnk1
[21] = molecular target: Protein kinase C theta type (Homo sapiens, UniProt Q04759); experiment: Inhibition of PKCtheta
[22] = molecular target: Tyrosine-protein kinase Lck (Homo sapiens, UniProt P06239); experiment: Inhibition of LCK
[23] = molecular target: Tyrosine-protein kinase BTK (Homo sapiens, UniProt Q06187); experiment: Inhibition of BTK
[24] = Plasma concentration in LPS challenged Sprague-Dawley rat at 50 mg/kg, po after 150 mins; assay type: ADME, organism-based; set-up: dose 50 mg/kg, route oral
[25] = molecular target: Epidermal growth factor receptor (Homo sapiens, UniProt P00533)
Epidermal growth factor receptor, sequence (P00533 whole entry): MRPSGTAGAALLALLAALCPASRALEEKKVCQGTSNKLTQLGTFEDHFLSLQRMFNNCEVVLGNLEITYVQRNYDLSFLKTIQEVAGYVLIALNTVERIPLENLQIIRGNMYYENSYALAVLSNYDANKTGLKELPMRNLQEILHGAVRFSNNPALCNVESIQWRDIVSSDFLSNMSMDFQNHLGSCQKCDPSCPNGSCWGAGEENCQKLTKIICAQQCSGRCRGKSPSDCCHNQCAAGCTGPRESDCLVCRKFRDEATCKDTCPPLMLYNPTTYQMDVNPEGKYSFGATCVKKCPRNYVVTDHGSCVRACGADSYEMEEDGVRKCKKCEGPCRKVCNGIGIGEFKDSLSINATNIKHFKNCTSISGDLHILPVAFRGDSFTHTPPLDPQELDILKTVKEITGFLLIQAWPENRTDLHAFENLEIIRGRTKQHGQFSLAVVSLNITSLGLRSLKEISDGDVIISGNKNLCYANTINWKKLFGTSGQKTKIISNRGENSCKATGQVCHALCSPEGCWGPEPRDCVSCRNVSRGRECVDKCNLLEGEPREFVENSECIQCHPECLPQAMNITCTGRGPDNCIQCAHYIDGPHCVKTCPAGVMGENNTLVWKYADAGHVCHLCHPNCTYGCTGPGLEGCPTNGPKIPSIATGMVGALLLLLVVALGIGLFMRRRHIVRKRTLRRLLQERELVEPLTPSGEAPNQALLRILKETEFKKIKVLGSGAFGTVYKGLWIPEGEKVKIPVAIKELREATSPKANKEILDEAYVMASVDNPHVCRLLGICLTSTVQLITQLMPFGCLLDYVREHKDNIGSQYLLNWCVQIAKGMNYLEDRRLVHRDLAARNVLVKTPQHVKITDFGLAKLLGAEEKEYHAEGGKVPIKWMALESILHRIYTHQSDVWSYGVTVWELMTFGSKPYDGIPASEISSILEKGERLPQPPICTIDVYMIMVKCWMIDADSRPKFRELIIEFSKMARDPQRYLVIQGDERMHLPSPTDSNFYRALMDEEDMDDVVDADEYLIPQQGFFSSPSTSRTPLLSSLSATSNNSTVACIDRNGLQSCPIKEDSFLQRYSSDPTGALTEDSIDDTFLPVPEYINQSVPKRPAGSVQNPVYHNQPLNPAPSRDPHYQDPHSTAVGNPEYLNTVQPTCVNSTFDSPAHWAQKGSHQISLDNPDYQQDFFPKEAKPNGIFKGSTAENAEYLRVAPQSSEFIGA

Ribosomal protein S6 kinase beta-1, sequence (P23443 whole entry): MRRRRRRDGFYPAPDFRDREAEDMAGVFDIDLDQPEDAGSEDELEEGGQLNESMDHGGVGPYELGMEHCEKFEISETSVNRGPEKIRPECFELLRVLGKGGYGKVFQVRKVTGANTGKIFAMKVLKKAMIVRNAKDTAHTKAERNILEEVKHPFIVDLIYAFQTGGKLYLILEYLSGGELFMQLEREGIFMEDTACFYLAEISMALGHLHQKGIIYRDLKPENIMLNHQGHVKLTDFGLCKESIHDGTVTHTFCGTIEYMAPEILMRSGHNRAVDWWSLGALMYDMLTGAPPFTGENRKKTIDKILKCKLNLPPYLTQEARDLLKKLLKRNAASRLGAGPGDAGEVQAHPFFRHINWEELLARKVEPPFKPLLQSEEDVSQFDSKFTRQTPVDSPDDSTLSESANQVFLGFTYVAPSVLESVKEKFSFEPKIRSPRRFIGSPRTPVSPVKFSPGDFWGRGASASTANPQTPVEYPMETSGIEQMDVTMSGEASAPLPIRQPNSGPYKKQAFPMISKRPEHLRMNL
Mitogen-activated protein kinase kinase kinase 8, sequence (P41279 whole entry): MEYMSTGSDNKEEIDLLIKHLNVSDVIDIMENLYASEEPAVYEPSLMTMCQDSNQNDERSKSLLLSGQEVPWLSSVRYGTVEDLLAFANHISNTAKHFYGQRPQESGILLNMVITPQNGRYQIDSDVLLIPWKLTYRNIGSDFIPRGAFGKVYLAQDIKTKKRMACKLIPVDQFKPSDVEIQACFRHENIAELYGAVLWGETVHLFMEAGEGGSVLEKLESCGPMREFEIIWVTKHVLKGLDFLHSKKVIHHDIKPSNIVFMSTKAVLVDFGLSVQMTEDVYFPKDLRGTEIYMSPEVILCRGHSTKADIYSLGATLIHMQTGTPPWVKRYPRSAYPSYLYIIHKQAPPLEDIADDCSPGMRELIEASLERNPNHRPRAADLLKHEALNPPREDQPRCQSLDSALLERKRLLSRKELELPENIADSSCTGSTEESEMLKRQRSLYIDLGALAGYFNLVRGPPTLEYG
Cytochrome P450 3A4, sequence (P08684 whole entry): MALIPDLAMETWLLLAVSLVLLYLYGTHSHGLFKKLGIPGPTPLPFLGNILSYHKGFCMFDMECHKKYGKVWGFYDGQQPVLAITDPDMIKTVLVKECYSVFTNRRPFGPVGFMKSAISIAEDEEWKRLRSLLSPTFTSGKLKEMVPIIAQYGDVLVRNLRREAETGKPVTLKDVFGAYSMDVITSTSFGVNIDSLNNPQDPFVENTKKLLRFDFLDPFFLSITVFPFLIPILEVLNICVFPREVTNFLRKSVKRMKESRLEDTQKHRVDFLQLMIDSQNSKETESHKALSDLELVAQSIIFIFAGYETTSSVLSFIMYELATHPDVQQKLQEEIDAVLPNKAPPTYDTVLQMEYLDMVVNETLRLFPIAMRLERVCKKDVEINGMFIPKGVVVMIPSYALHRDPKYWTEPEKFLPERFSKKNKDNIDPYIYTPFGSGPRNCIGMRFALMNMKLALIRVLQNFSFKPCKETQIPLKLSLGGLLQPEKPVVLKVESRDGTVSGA
Proto-oncogene tyrosine-protein kinase Src, sequence (P12931 2-536 limits assumed): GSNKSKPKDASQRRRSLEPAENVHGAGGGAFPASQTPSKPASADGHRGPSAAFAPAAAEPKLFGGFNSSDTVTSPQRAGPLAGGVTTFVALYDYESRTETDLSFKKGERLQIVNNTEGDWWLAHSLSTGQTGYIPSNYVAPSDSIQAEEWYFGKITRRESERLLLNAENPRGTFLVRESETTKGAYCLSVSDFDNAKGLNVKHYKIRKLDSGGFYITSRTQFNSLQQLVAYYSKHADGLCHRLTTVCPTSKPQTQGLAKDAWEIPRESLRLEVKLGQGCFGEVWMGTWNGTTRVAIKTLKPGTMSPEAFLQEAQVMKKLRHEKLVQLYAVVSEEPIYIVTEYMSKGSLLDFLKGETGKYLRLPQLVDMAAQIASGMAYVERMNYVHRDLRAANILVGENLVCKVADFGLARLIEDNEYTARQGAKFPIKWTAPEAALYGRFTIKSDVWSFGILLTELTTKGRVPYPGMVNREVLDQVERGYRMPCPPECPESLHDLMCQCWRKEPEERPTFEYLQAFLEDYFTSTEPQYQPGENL
Mitogen-activated protein kinase 14, sequence (Q16539 whole entry): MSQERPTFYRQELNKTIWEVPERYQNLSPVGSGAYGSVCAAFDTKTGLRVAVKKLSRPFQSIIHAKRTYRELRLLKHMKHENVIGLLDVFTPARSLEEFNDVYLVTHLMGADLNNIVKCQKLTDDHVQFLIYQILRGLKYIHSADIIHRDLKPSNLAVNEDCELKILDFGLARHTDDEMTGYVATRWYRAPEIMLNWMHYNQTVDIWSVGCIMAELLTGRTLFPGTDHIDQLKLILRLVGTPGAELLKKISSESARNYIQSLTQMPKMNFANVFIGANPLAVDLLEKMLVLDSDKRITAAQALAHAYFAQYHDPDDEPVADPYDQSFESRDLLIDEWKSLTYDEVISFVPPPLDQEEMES
MAP kinase-activated protein kinase 2, sequence (P49137 whole entry): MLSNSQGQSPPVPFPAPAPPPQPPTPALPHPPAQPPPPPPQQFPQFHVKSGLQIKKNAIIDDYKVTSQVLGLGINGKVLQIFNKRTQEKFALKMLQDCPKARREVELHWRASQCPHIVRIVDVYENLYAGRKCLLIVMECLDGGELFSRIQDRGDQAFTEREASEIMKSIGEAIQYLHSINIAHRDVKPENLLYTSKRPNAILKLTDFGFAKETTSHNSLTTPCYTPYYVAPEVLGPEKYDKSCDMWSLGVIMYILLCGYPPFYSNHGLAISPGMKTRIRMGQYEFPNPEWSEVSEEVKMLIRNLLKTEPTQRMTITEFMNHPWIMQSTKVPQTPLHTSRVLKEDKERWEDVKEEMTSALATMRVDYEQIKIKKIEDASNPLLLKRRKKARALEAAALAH

CC#CCOc1ccc(S(=O)(=O)N2CCSC(C)(C)[C@@H]2C(=O)NO)cc1
inhibition in vivo at 10 mg/kg (Rattus norvegicus [1]): 85%

N#Cc1cnc2ccc(NCc3c[nH]cn3)cc2c1Nc1ccc(F)c(Cl)c1
Activity (Blood): 3.3 µM | Inhibitory concentration (Monocyte): 600 nM

N#Cc1cnc2c(Cl)cc(NCc3nn[nH]n3)cc2c1Nc1ccc(F)c(Cl)c1
Activity (Blood): >20 µM | Inhibitory concentration (Monocyte): >5000 nM | IC50 [2]: 0.002 µM

N#Cc1cnc2c(Br)cc(NCc3cn[nH]n3)cc2c1Nc1ccc(F)c(Cl)c1
Activity (Blood): 3.5 µM | AUC/dose (Rattus norvegicus [3]): < 10 ng·kg·h/mg/mL | Vd [4]: 2.7 L/kg | IC50 [5]: > 100 µM | IC50 [6]: > 100 µM | clearance [7]: 29 mL/min/kg | half-life [8]: 3.2 h | Papp [9]: < 5 ×10⁻⁶ cm/s | bioavailability [10]: 2% | solubility (physchem): < 10 µg/mL | Inhibitory concentration (Monocyte): 74 nM | IC50 [11]: > 100 µM | half-life [12]: 3.9 h

CC(C)c1[nH]cnc1CNc1cc(Br)c2ncc(C#N)c(Nc3ccc(F)c(Cl)c3)c2c1
Activity (Blood): >20 µM | Inhibitory concentration (Monocyte): 2200 nM

CC(C)c1[nH]cnc1CNc1cc(Cl)c2ncc(C#N)c(Nc3ccc(F)c(Cl)c3)c2c1
Activity (Blood): 5.8 µM

CCCc1[nH]cnc1CNc1cc(Cl)c2ncc(C#N)c(Nc3ccc(F)c(Cl)c3)c2c1
Activity (Blood): 5.6 µM | Vd [4]: 12.2 L/kg | IC50 [13]: > 40 µM | IC50 [5]: 76.1 µM | IC50 [6]: 18.8 µM | clearance [7]: > 100 mL/min/kg | IC50 (CaM kinase II): > 40 µM | half-life [8]: 1.2 h | Papp [9]: < 5 ×10⁻⁶ cm/s | solubility (physchem): < 10 µg/mL | IC50 (Cytochrome P450 3A4): 16 µM | Inhibitory concentration (Monocyte): 220 nM | IC50 [14]: 62.7 µM | IC50 [15]: > 40 µM | IC50 [11]: > 40 µM

COC(=O)c1[nH]cnc1CNc1cc(Br)c2ncc(C#N)c(Nc3ccc(F)c(Cl)c3)c2c1
Activity (Blood): >20 µM | Inhibitory concentration (Monocyte): 2000 nM

CN(C)CCCc1[nH]cnc1CNc1cc(Cl)c2ncc(C#N)c(Nc3ccc(F)c(Cl)c3)c2c1
Activity (Blood): 15.2 µM

N#Cc1cnc2c(Cl)cc(NCc3cccc(N4CCOCC4)n3)cc2c1Nc1ccc(F)c(Cl)c1
IC50 [2]: 0.35 µM

Cn1cnc(CNc2cc(Br)c3ncc(C#N)c(Nc4ccc(F)c(Cl)c4)c3c2)c1
Activity (Blood): 6.3 µM | AUC/dose (Rattus norvegicus [3]): 142 ng·kg·h/mg/mL | Vd [4]: 14.1 L/kg | IC50 [13]: > 40 µM | IC50 [5]: > 100 µM | IC50 [6]: 83.1 µM | clearance [7]: 50 mL/min/kg | IC50 [16]: > 30 µM | half-life [8]: 5 h | concentration at 1 h [17]: 1100 nM | inhibition in vivo at 50 mg/kg (Rattus norvegicus [18]): 50% | IC50 [19]: > 10 µM | Papp [9]: < 5 ×10⁻⁶ cm/s | IC50 [20]: 31 µM | bioavailability [10]: 42% | IC50 [21]: > 50 µM | IC50 [22]: 4.5 µM | IC50 [23]: > 10 µM | solubility (physchem): < 10 µg/mL | IC50 (Cytochrome P450 3A4): 15 µM | Inhibitory concentration (Monocyte): 670 nM | IC50 [14]: 87.1 µM | IC50 [15]: > 40 µM | concentration at 2.5 h [24]: 550 nM | IC50 [11]: > 40 µM | half-life [12]: 4 h

N#Cc1cnc2c(Br)cc(NCc3cn(CCN4CCOCC4)cn3)cc2c1Nc1ccc(F)c(Cl)c1
Activity (Blood): 8.95 µM | solubility (physchem): 69 µg/mL (≈ 118 µM) | Inhibitory concentration (Monocyte): 430 nM

CS(=O)(=O)CCn1cnc(CNc2cc(Br)c3ncc(C#N)c(Nc4ccc(F)c(Cl)c4)c3c2)c1
Activity (Blood): >20 µM | Inhibitory concentration (Monocyte): 1000 nM

N#Cc1cnc2c(Br)cc(NCc3c[nH]cn3)cc2c1Nc1ccc(F)c(Cl)c1
Activity (Blood): >10 µM | IC50 [25]: 3.3 µM | solubility (physchem): 2 µg/mL (≈ 4.24 µM) | Inhibitory concentration (Monocyte): 370 nM | IC50 [2]: 0.01 µM

N#Cc1cnc2c(C(F)(F)F)cc(NCc3c[nH]cn3)cc2c1Nc1ccc(F)c(Cl)c1
Activity (Blood): >10 µM | IC50 [25]: > 20 µM | Inhibitory concentration (Monocyte): 600 nM | IC50 [2]: 0.16 µM

— ChEMBL document CHEMBL1148782, “Inhibitors of tumor progression loci-2 (Tpl2) kinase and tumor necrosis factor alpha (TNF-alpha) production: selectivity and in vivo antiinflammatory activity of novel 8-substituted-4-anilino-6-aminoquinoline-3-carbonitriles” (J Med Chem, 2007)
